Measured values as given in ChEMBL document CHEMBL1138494, “Human glucagon receptor antagonists with thiazole cores. A novel series with superior pharmacokinetic properties” (J Med Chem, 2009).
pIC50: −log10 of the molar value. Activity calls are given as the source filed them. The rule behind the calls is not given here.

Tests used:
Hepatocyte [1] = assay: Inhibition of glucagon-stimulated glucose production in rat primary hepatocytes; format: functional, cell-based
[2] = Oral bioavailability in fasted Sprague-Dawley rat at 3.34 mg/kg by HTLC-MS/MS analysis; format: ADME, organism-based; details: in vivo
How it was run: (§1)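 Separate intravenous and peroral dosing arms per compound, with plasma concentration followed against time. Oral bioavailability (F_po) is reported per compound together with the intravenous half-life and clearance. The dose used for each arm is listed per compound.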

[3] = Binding affinity to glucagon receptor in monkey liver membrane by membrane filter assay; format: cell membranes, Macaca mulatta
[4] = Half life in fasted Sprague-Dawley rat plasma at 1.66 mg/kg, iv by HTLC-MS/MS analysis; format: ADME, organism-based; set-up: dose 1.66 mg/kg, route intravenous
How it was run: (§2)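 Rats were dosed intravenously and perorally in separate arms, and plasma concentration-time profiles were obtained. Half-life was taken from the iv arm. Clearance, oral bioavailability, Cmax and Tmax were derived from the profiles.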

[5] = target: T1, Gastric inhibitory polypeptide receptor (Homo sapiens, UniProt P48546); assay: Displacement of [125I]porcine GIP from human recombinant GIPR receptor expressed in BHK cells by scintillation proximity assay; format: cell-based
T1 sequence (P48546 whole entry): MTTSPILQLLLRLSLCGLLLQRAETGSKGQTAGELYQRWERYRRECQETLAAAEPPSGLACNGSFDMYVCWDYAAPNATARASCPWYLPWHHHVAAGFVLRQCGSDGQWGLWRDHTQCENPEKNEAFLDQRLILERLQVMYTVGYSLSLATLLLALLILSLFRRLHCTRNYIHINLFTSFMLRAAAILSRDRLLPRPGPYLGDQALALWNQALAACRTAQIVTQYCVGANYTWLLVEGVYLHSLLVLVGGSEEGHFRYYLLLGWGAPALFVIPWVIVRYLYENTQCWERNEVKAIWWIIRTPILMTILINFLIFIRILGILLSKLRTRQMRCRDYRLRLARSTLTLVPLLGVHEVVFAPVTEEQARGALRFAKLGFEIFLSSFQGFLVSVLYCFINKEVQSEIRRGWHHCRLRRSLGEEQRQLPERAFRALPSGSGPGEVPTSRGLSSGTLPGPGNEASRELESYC

Hepatocyte [6] = assay: Inhibition of glucagon-stimulated glucose production in human primary hepatocytes preincubated for 10 mins before glucagon addition by NADH-linked hexokinase assay; format: functional, cell-based
How it was run: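 Cultured primary human hepatocytes were preincubated with compound for 10 min, then glycogenolysis was induced with 5 nM glucagon for 60 min. Glucose in the medium was measured against basal glycogenolysis. Albumin was present in the assay medium. IC50 was calculated from four experiments, mean ± SEM.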

[7] = target: T1, Gastric inhibitory polypeptide receptor; assay: Binding affinity to human recombinant GIPR expressed in BHK cells by membrane filter assay; format: cell-based
[8] = Tmax in fasted Sprague-Dawley rat at 1.66 mg/kg, iv and 3.34 mg/kg, po by HTLC-MS/MS analysis; format: ADME, organism-based; details: in vivo
How it was run: (§3)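 Plasma concentration–time profiles were recorded after separate intravenous and peroral dosing at the per-compound doses listed. T_max is reported in min alongside C_max (ng/mL), intravenous half-life and clearance ((mL/min)/kg).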

Homo sapiens [9] = species on record: Homo sapiens; assay: Selectivity for human recombinant glucagon receptor over human GLP1R
Homo sapiens [10] = species on record: Homo sapiens; assay: Selectivity ratio of IC50 for human recombinant glucagon receptor to IC50 for human recombinant GIPR
How it was run: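 Competition binding of compounds to recombinant human glucagon and GIP receptors on BHK cell membranes, run in parallel as a scintillation proximity assay and, for selected compounds, as a membrane filtration assay.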

Glucagon receptor [11] = target: T2, Glucagon receptor (Homo sapiens, UniProt P47871); assay: Binding affinity to human recombinant glucagon receptor expressed in BHK cells by membrane filter assay; format: cell-based
Glucagon receptor [12] = target: Glucagon receptor (Mus musculus, UniProt Q61606); assay: Binding affinity to glucagon receptor in mouse liver membrane by membrane filter assay; format: cell membranes
Glucagon receptor [13] = target: Glucagon receptor (Rattus norvegicus, UniProt P30082); assay: Binding affinity to glucagon receptor in rat liver membrane by membrane filter assay; format: cell membranes
[14] = Clearance in fasted Sprague-Dawley rat at 1.66 mg/kg, iv and 3.34 mg/kg, po by HTLC-MS/MS analysis; format: ADME, organism-based; details: in vivo; how it was run: as §2
Glucagon receptor [15] = target: T2, Glucagon receptor; assay: Displacement of [125I]porcine glucagon from human recombinant glucagon receptor expressed in BHK cells by scintillation proximity assay; format: cell-based
[16] = Cmax in fasted Sprague-Dawley rat at 1.66 mg/kg, iv and 3.34 mg/kg, po by HTLC-MS/MS analysis; format: ADME, organism-based; details: in vivo; how it was run: as §2
[17] = Cmax in fasted Sprague-Dawley rat at 1.59 mg/kg, iv and 3.20 mg/kg, po by HTLC-MS/MS analysis; format: ADME, organism-based; details: in vivo, 3.2 mg/kg; how it was run: as §2
[18] = Cmax in fasted Beagle dog at 0.25 mg/kg, iv and 0.5 mg/kg, po; format: ADME, organism-based, Canis lupus familiaris; details: in vivo
How it was run: (§4)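 Dogs were dosed at 0.25 mg/kg iv and 0.5 mg/kg po, and plasma concentration was followed over time. Half-life came from the iv arm; clearance, Cmax and Tmax were also derived.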

[19] = Clearance in fasted Beagle dog at 0.25 mg/kg, iv and 0.5 mg/kg, po; format: ADME, organism-based, Canis lupus familiaris; details: in vivo; how it was run: as §4
[20] = Tmax in fasted Sprague-Dawley rat at 1.59 mg/kg, iv and 3.20 mg/kg, po by HTLC-MS/MS analysis; format: ADME, organism-based; details: in vivo, 3.2 mg/kg; how it was run: as §3
[21] = Half life in fasted Sprague-Dawley rat plasma at 1.59 mg/kg, iv by HTLC-MS/MS analysis; format: ADME, organism-based; set-up: dose 1.59 mg/kg, route intravenous; how it was run: as §2
[22] = Oral bioavailability in fasted Beagle dog at 0.5 mg/kg; format: ADME, organism-based, Canis lupus familiaris; details: in vivo; how it was run: as §1
[23] = Binding affinity to glucagon receptor in pig liver membrane by membrane filter assay; format: cell membranes, Sus scrofa
[24] = Binding affinity to glucagon receptor in dog liver membrane by membrane filter assay; format: cell membranes, Canis lupus familiaris
[25] = Binding affinity to glucagon receptor in rabbit liver membrane by membrane filter assay; format: cell membranes, Oryctolagus cuniculus
[26] = Half life in fasted Beagle dog at 0.25 mg/kg, iv; format: ADME, organism-based, Canis lupus familiaris; set-up: dose 0.25 mg/kg, route intravenous; details: in vivo; how it was run: as §4
[27] = Clearance in fasted Sprague-Dawley rat at 1.59 mg/kg, iv and 3.20 mg/kg, po by HTLC-MS/MS analysis; format: ADME, organism-based; details: in vivo; how it was run: as §2
[28] = Tmax in fasted Beagle dog at 0.25 mg/kg, iv and 0.5 mg/kg, po; format: ADME, organism-based, Canis lupus familiaris; details: in vivo; how it was run: as §3
[29] = Oral bioavailability in fasted Sprague-Dawley rat at 3.20 mg/kg by HTLC-MS/MS analysis; format: ADME, organism-based; details: in vivo, 3.2 mg/kg; how it was run: as §1
[30] = Oral bioavailability in fasted Sprague-Dawley rat at 2.1 mg/kg by HTLC-MS/MS analysis; format: ADME, organism-based; details: in vivo; how it was run: as §1
[31] = Tmax in fasted Sprague-Dawley rat at 1.1 mg/kg, iv and 2.1 mg/kg, po by HTLC-MS/MS analysis; format: ADME, organism-based; details: in vivo; how it was run: as §3
[32] = Cmax in fasted Sprague-Dawley rat at 1.1 mg/kg, iv and 2.1 mg/kg, po by HTLC-MS/MS analysis; format: ADME, organism-based; details: in vivo; how it was run: as §2
[33] = Half life in fasted Sprague-Dawley rat plasma at 1.1 mg/kg, iv by HTLC-MS/MS analysis; format: ADME, organism-based; set-up: dose 1.1 mg/kg, route intravenous; how it was run: as §2
[34] = Clearance in fasted Sprague-Dawley rat at 1.1 mg/kg, iv and 2.1 mg/kg, po by HTLC-MS/MS analysis; format: ADME, organism-based; details: in vivo; how it was run: as §2
[35] = Tmax in fasted Sprague-Dawley rat at 1.6mg/kg, iv and 3 mg/kg, po; format: ADME, organism-based; set-up: dose 3 mg/kg, route oral; details: in vivo; how it was run: as §3
[36] = Oral bioavailability in fasted Sprague-Dawley rat at 3 mg/kg by HTLC-MS/MS analysis; format: ADME, organism-based; details: in vivo; how it was run: as §1
[37] = Clearance in fasted Sprague-Dawley rat at 1.66 mg/kg, iv and 3 mg/kg, po; format: ADME, organism-based; details: in vivo; how it was run: as §2
[38] = Cmax in fasted Sprague-Dawley rat at 1.66mg/kg, iv and 3 mg/kg, po; format: ADME, organism-based; set-up: dose 3 mg/kg, route oral; details: in vivo; how it was run: as §2

Chain of Glucagon receptor (Mus musculus, UniProt Q61606) (Q61606 whole entry): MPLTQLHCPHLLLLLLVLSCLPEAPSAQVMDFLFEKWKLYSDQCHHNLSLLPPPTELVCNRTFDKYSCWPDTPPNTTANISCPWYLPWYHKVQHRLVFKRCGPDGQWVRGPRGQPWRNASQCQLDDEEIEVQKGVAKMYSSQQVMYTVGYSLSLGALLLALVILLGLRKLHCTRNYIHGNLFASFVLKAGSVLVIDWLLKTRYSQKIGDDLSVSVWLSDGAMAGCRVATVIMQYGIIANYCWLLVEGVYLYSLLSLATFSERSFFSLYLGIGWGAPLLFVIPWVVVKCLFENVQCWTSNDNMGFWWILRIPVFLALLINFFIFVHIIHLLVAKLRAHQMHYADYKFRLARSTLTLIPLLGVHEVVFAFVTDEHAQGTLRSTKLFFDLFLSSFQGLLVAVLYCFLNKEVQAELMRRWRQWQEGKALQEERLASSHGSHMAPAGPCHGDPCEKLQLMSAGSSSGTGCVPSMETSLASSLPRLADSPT
T2 sequence (P47871 whole entry): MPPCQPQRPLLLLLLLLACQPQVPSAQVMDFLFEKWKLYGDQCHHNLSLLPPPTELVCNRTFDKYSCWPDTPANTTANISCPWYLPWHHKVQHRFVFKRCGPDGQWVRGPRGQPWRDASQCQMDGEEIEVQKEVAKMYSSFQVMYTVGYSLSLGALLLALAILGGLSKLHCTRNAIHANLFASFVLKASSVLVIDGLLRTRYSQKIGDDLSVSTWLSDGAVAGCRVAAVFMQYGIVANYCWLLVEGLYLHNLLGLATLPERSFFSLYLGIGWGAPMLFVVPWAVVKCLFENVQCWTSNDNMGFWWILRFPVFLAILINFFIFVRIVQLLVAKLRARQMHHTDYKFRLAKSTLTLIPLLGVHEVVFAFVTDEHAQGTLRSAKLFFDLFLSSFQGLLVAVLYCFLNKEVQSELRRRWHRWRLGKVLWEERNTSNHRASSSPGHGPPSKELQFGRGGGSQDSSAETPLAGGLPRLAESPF
Chain of Glucagon receptor (Rattus norvegicus, UniProt P30082) (P30082 whole entry): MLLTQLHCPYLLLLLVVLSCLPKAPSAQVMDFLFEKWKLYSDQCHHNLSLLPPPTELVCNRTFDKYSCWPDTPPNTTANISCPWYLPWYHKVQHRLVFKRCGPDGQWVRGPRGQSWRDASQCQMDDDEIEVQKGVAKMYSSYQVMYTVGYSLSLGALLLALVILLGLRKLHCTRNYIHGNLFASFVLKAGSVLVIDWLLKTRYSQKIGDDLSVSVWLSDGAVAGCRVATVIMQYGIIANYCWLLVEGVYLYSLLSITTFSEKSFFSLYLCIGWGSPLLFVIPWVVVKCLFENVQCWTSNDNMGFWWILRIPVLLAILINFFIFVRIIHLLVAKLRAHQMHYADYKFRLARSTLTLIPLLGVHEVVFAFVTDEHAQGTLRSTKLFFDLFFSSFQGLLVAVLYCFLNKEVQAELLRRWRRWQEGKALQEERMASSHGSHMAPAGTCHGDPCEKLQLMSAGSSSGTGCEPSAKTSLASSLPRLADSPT

Row | SMILES | inhibition (Hepatocyte [1]) | pIC50 [3] | half-life [4] [h] | pIC50 [5] | pIC50 (Hepatocyte [6]) | pIC50 [7] | fold change (FC) (Homo sapiens [9]) | fold change (FC) (Homo sapiens [10]) | pIC50 (Glucagon receptor [11]) | pIC50 (Glucagon receptor [12]) | pIC50 (Glucagon receptor [13]) | pIC50 (Glucagon receptor [15]) | other results
1 | O=C(O)CCNC(=O)c1ccc(CN(c2ccc3c(c2)CCC3)c2nc(-c3ccc(OC(F)(F)F)cc3)cs2)cc1 | inactive | 7.03 | 1.02 | 6.02 | 5.07 | 6.11 | > 50 | 5 | 7.02 | 6.17 | 5.36 | 7.07 | bioavailability [2]: 87%; Tmax [8]: 4 h; clearance [14]: 15 mL/min/kg; Cmax [16]: 704 ng/mL
2 | O=C(O)CCNC(=O)c1ccc(CN(c2ccc(Cl)cc2)c2nc(-c3ccc(OC(F)(F)F)cc3)cs2)cc1 | inactive | 7.22 | – | 6.06 | 5.55 | 6.34 | > 50 | 5 | 7.28 | 6.38 | 5.77 | 7.09 | Cmax [17]: 521 ng/mL; Cmax [18]: 554 ng/mL; clearance [19]: 4.64 mL/min/kg; Tmax [20]: 1 h; half-life [21]: 1.52 h; bioavailability [22]: 71%; pIC50 [23]: 5.24; pIC50 [24]: 7.11; pIC50 [25]: 5.92; half-life [26]: 1.1 h; clearance [27]: 6 mL/min/kg; Tmax [28]: 1.5 h; bioavailability [29]: 16%
3 | O=C(O)CCNC(=O)c1ccc(CN(c2ccc3c(c2)Cc2ccccc2-3)c2nc(-c3ccc(OC(F)(F)F)cc3)cs2)cc1 | inactive | 7.21 | – | 6.31 | 6.15 | 6.54 | > 50 | 5 | 7.23 | 6.66 | 5.74 | 7.30 | bioavailability [30]: 12%; Tmax [31]: 5 h; Cmax [32]: 471 ng/mL; half-life [33]: 2.47 h; clearance [34]: 5 mL/min/kg
4 | O=C(O)CCNC(=O)c1ccc(N(Cc2ccc3c(c2)Cc2ccccc2-3)c2nc(-c3ccc(C(F)(F)F)cc3)cs2)cc1 | – | – | 0.667 | 6.19 | – | – | > 50 | 5 | – | – | – | 7.11 | Tmax [35]: 1.5 h; bioavailability [36]: 13%; clearance [37]: 31 mL/min/kg; Cmax [38]: 93 ng/mL
